Measured values taken from article PMC2114617 (The Journal of Cell Biology, 1986).

Legend:
[1] = tested on: B16-F10 melanoma cells; assay: Inhibition of B16-F10 melanoma cell spreading on fibronectin; type: cell-based, murine; conditions: data not shown
Method in brief: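 Wells coated 60 min at room temperature with human plasma fibronectin (4 μg/ml) in PBS+, then blocked 30 min with heat-denatured BSA. Test peptide in PBS+ was added, with or without 5 μg/ml mAb333. Cells were fixed and %-spread scored by phase contrast (300 cells/well).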

[2] = tested on: B16-F10 melanoma cells; assay: Inhibition of B16-F10 melanoma cell spreading on CS5; type: cell-based, murine; conditions: CS5 substrate; data not shown
[3] = tested on: BHK fibroblasts; assay: Spreading of BHK fibroblasts on fibronectin or its tryptic fragments; type: cell-based, hamster; conditions: substrate-coated protein
Method in brief: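 Wells were coated 60 min at room temperature with human plasma fibronectin or its purified tryptic fragments (90-98% pure), with coating levels expressed in nM. Wells were blocked with heat-denatured BSA.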

Substance | Inhibition of B16-F10 spreading on fibronectin at concentrations up to 1 mg/ml [1] | further results
Arg- Asp [RD] | completely inactive | –
Arg-Gly-Pro-Phe-Pro-lle [RGPFPI] | completely inactive | –
GRGD | – | Inhibition of B16-F10 spreading on CS5 [2]: highly inhibitory
Gly-His-Lys [GHK] | completely inactive | –
SDGR | – | Inhibition of B16-F10 spreading on CS5 [2]: more active than GRGDS
Thr-Lys-Pro- Arg [TKPR] | completely inactive | –
fibronectin | – | Spreading of BHK cells on fibronectin and fragments [3]: spread equally well
heparin | no detectable effect | –
insulin A chain: Insulin A chain from Sigma Chemical Co., peptide unrelated to RGDS | completely inactive | –
